Screening data deposited in PubChem by The Scripps Research Institute Molecular Screening Center.
Compounds with a hit are over-represented: about 2% of the library has one in this group of screens.
M1 antag: blocks human M1 muscarinic receptor. P11229. CHO-K1 hM1, Fluo-8 calcium fluorescence, ACh EC80 antagonist. inhibition, % at 3 µM. actives 1.3% (n = 360,000). AID 588852;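 active = percent inhibition above its own plate's cutoff, namely the mean of that plate's compound wells plus 3 SD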;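 note: peak over basal fluorescence ratio during 140 s after agonist addition; 0% = ACh EC80 plus DMSO and 100% = DMSO alone without agonist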
Target sequence (P11229 whole entry, looked up): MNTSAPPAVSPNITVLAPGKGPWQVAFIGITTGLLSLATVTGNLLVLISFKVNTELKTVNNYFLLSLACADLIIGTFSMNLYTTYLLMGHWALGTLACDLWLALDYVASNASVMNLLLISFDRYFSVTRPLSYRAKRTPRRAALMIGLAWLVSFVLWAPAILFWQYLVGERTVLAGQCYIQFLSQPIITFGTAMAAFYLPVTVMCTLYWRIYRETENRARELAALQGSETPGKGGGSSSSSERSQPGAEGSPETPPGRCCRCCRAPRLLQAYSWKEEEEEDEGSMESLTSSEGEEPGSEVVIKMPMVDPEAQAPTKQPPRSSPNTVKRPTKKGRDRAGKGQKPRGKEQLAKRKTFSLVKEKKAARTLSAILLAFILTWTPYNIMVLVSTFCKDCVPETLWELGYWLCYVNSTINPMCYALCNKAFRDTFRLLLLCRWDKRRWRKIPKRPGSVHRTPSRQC
M5 ag: CHRM5 agonism in calcium assay; activation, % at 3 µM; actives 0.19% (n = 360,000); P08912; CHO-K1 hM5 cells, Fluo-8 calcium fluorescence; 0% DMSO wells, 100% maximal acetylcholine response; AID 624037;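 active = activation above the run's mean over test compounds plus 3 SD, cut at about 23% in these data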;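 note: signal is peak over basal fluorescence ratio across the kinetic read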
M1 ag: agonists of human M1 muscarinic receptor | activation, % at 3 µM | actives 0.33% (n = 360,000) | CHO-K1 hM1, Fluo-8 calcium fluorescence, agonist mode; 0% DMSO, 100% acetylcholine EC100 | P11229;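 active = activation above the run's mean compound activation plus 3 SD, cut at about 16% in these data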;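 note: peak over basal fluorescence ratio within a 140 s kinetic read after compound addition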
M5 antag: blocks acetylcholine activation of human M5 receptor; P08912; CHO-hM5 cells, Fluo-8 calcium fluorescence, ACh EC80; inhibition, % at 3 µM; actives 0.59% (n = 360,000); AID 624040;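 active = inhibition above a per-plate cutoff, the mean of that plate's test compounds plus 3 SD, cut at about 27% in these data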;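 note: 0% = acetylcholine EC80 with DMSO and 100% = DMSO without agonist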
CHRM5 PAM: positive allosteric modulators of human muscarinic M5 receptor; P08912; actives 0.3% (n = 360,000); activation, % at 3 µM; CHO-K1 hM5, Fluo-8 calcium, ACh EC20 PAM; 0% = ACh EC20, 100% = ACh EC100;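 active = activation above the run cutoff, the mean activation of all test compounds plus 3 SD, cut at about 18% in these data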
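Assay system – human M5 receptor in CHO-K1 cells · Read-out – % activation, ACh-normalized · Technique – Fluo-8 calcium fluorescence · Dosing – single-point, 3 µM nominal · Incubation – Fluo-8 loading 80 min at 37 °C plus 30 min room temperature · Repeats – singlicate, one well per test compound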
CHRM1 PAM: positive allosteric modulators of human M1 muscarinic receptor. activation, % at 3 µM. AID 588819. P11229. actives 0.088% (n = 360,000). CHO-K1 hM1, Fluo-8 calcium fluorescence, ACh EC20; 0% = ACh EC20, 100% = maximal ACh; in the data active = activation above about 19%, passing the limit was not always enough
* marks the source's active call; other numbers are inactive results; / = not tested or not shown.

SMILES	M1 antag	M5 ag	M1 ag	M5 antag	CHRM5 PAM	CHRM1 PAM
O=C(COC(=O)/C=C/c1ccc(Cl)cc1Cl)NCCC1=CCCCC1	19	6	0	24	27*	-10
Nc1nonc1-n1nnc(C(=O)N/N=C/c2ccco2)c1-c1ccccc1	-6	14	22*	-8	4	15
CC1(C(=O)OCC(=O)Nc2ccc(C(N)=O)cc2)CC1(Cl)Cl (stereo not given)	-17	-2	-5	1	8	11
CC(C)(C)OC(=O)NCCCCCc1cn([C@@H](CO)C(=O)NCCCCCCCCCCC(=O)N2CCN(C(=O)OC(C)(C)C)CC2)nn1	74*	1	-3	38*	-40	-36
CCOC(=O)c1sc(NS(=O)(=O)c2ccccc2)nc1C	-23	1	-3	-1	-3	-2
O=C1CCCCCC(=O)[C@H](O)C[C@H](c2ccccc2)O1	/	3	/	1	0	/
CCCCNC(=S)Nc1ccccc1Cc1ccccc1	28	-5	-3	-6	23*	-6
CCCc1nnc(NC(=O)Cn2c(=O)oc3cc(Br)ccc32)s1	0	39*	37*	-3	5	-1
CCNc1ccc(S(=O)(=O)N2CCOCC2)cc1NCC(=O)Nc1cccc(Br)c1	23	6	4	19	-15	-14
O=C(COc1ccccc1Cl)NC(=S)Nc1ccc(CN2CCOCC2)cc1	25	1	-4	8	-14	-18
Cc1ccn2c(CC(C)(C)C)c(-c3ccc(F)cc3)nc2c1	-6	-2	-6	4	0	-3
C[C@H]1CN([C@@H](C)CO)C(=O)CCCn2nncc2CO[C@@H]1CN(C)Cc1cccc2c1OCCCO2	-15	-2	-6	-5	2	8
Cc1cc(C(=O)CSc2nc3ccccc3[nH]2)c(C)n1Cc1ccco1	40*	7	1	27*	-17	-18
CC(=O)c1ccc(-n2cc(-c3ccc(C(C)(C)C)cc3)[n+]3c2SCCC3)cc1	39*	-10	-14	8	-17	-32
CN(CCCC1CCCC1)C(=O)c1cc(COc2ccc(F)cc2F)on1	-2	-4	-4	7	-9	-3
N#Cc1cc(NC(=O)c2ccc(Cl)cc2)ccc1Sc1ccccc1	32*	1	-2	5	-1	-20
CC(C)CN(CCNC(=O)CN1C(=O)CSc2ccc(S(=O)(=O)N3CCOCC3)cc21)CC(C)C	40*	-5	-6	-5	-3	-10
NC(=O)NC(=O)COC(=O)CC12CC3CC(CC(C3)C1)C2	-11	1	4	-8	20*	18
COc1ccc(CCN2C(=O)CC(Sc3ncccc3C(=O)O)C2=O)cc1OC (stereo not given)	-12	-2	-5	-8	26*	8
Cc1c2cnn(-c3ccccc3)c(=O)c2c(C)n1CCCC(=O)N1CCN(c2ncccn2)CC1	-4	-2	-5	3	-11	1
CCCCn1nnnc1C(c1ccc(OC)cc1)N1CCN(C/C=C/c2ccccc2)CC1 (stereo not given)	55*	-7	-7	23	-22	-26
COc1ccc(C(CNC(=O)c2ccc(Cl)c(NC(=O)c3cccs3)c2)N2CCCC2)cc1 (stereo not given)	46*	-9	-6	6	-34	-27
CCO[C@@H]1OC(C(=O)NCc2ccccc2)=C[C@H](c2ccc(Br)cc2)[C@H]1CCCO	68*	-9	-11	26	-41	-34
CN(C)c1cc[n+](CC(=O)c2ccc(-c3ccccc3)cc2)cc1	42*	-10	-11	20	-19	-30
O=c1[nH][nH]c2c1[C@H](c1ccc(F)cc1)O[C@H](CCc1ccccc1)C2	/	4	/	5	-3	/
SMILES	M1 antag	M5 ag	M1 ag	M5 antag	CHRM5 PAM	CHRM1 PAM
N#Cc1ccc(C(=O)NCC(c2ccco2)N2CCCC2)cc1 (stereo not given)	-3	-5	-5	-5	1	5
O=C(NCc1ccco1)c1ccc(-c2ccc(F)c(F)c2)c2ccoc12	-4	-2	-1	10	-3	-4
Cc1ccc(N2C(=O)[C@@H]3[C@H](C2=O)C2c4ccccc4C=NN2[C@@H]3C(=O)c2ccc(Cl)cc2)cc1 (stereo not given in full)	-6	-3	-6	27*	-10	4
C[C@H](CO)N1C[C@H](C)[C@@H](CN(C)S(=O)(=O)c2ccc3c(c2)OCCCO3)OCc2cn(nn2)CCCC1=O	-1	0	-6	14	-8	-6
O=C(COc1coc(CN2CCN(c3ccc(F)cc3)CC2)cc1=O)NC1CCCCC1	-1	7	0	7	-5	6
Cc1noc(C)c1NC(=O)N(C)C[C@H]1OCCCC[C@@H](C)Oc2ccc(NC(=O)Nc3ccc(F)cc3)cc2C(=O)N([C@@H](C)CO)C[C@H]1C	-10	0	-5	2	-2	6
OC(CSc1ccccc1)CN1CCN(c2cccc(Cl)c2)CC1 (stereo not given)	-8	-9	25*	15	-22	-3
CN(C)CCOC(C)(c1ccccc1)c1ccccn1 (stereo not given)	40	-2	-9	8	-15	-25
Cc1ccc(C(=O)C2CCN(C(=S)NCCCOC(C)C)CC2)cc1	-8	7	0	-17	23*	15
O=C(NC1CCSc2ccccc21)c1cccc(OC(F)F)c1 (stereo not given)	-10	-6	-9	-3	0	5
COc1cc(CN2CCN(C(c3ccccc3)c3ccccc3)CC2)cc(OC)c1OC	96*	-26	-9	9	-33	-30
FC(F)Oc1ccc(NC(=S)NC2CCCCCCC2)cc1	34*	1	-6	34*	-12	-24
COc1ccc(NC(=O)Cc2c(SC)c3ccccc3n2Cc2ccccc2)cc1	-1	-3	-6	6	-6	1
CN(C)c1ccc(/C=N/n2c(-c3cccnc3)n[nH]c2=S)cc1	-5	-4	4	-2	0	9
CCOC(=O)C1CCCN(C(=O)c2cc(-c3ccco3)nc3ccccc23)C1 (stereo not given)	-12	11	25*	10	5	-5
CCC1(c2ccccc2)NC(=O)N(CC(=O)Nc2ccccc2C(=O)N2CCCCC2)C1=O (stereo not given)	18	4	0	9	-6	-8
